pIC50: −log10 of the molar value. Active and inactive are the calls of the source. The calls are words filed in the database; no cut-off is given here.

The nature of data set [1]: Inhibition of Bacillus subtilis Sfp-PPTase using rhodamine-CoA/BHQ-2-YbbR as substrate preincubated for 15 mins followed by substrate addition by HTS assay.
Data set [2] can be described thus: Inhibition of Bacillus subtilis AcpS-PPTase using rhodamine-CoA/BHQ-2-YbbR as substrate preincubated for 15 mins followed by substrate addition by HTS assay. Summed up: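 AcpS-PPTase at 100 nM final in 50 mM HEPES-Na pH 7.6, 10 mM MgCl2, 0.01% Nonidet P-40, 0.01% BSA; compound preincubated 15 min at room temperature, then rhodamine-CoA (5 μM final) and BHQ-2-YbbR (12.5 μM final) added. Fluorescence read (525 ex/598 em) at start and after 60 min; difference gives rate.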

A further data set relates to Liver microsome. Put plainly: Drug metabolism in human liver microsomes assessed as GSH adduct formation at 50 uM after 60 mins by LC-MS/MS analysis in presence of NADPH. The following applies: 1 h. Type of data set: ADME.
Data set [3] deals with Bacillus subtilis. Put plainly: Antibacterial activity against Bacillus subtilis HM489 assessed as cellular ATP content after 5 hrs by BacTiter-Glo assay. The data set is classed as functional, organism-based. To be noted: HM489, 5 h.
A further data set has as its system HepG2. The data set is described as follows: Cytotoxicity against human HepG2 cells assessed as cellular ATP content after 48 hrs by CellTiter-Glo assay. The following applies: HepG2, 48 h. The data set is classed as cell-based. In a few lines: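 HepG2 cells exposed to compound; viability read as cellular ATP by luciferase-coupled CellTiter-Glo.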
For orientation: In ATP-based viability assays light output follows the ATP content of the culture.

The target in data set [4] is T1, L-aminoadipate-semialdehyde dehydrogenase-phosphopantetheinyl transferase (Homo sapiens) (UniProt Q9NRN7).
T1 sequence (whole entry): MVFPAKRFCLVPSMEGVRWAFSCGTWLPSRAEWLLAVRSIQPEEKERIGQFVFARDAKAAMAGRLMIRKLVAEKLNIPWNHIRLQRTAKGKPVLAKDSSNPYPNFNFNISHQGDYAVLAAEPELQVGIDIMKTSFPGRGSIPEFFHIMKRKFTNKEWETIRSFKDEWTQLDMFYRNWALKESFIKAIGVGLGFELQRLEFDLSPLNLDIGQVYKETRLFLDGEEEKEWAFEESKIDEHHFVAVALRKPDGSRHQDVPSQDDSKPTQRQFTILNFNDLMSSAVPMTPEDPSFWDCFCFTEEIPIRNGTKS
Put plainly: Inhibition of human PPTase up to 125 uM by gel-based fluorescence assay.

Data set [5] concerns Bacillus subtilis. Put plainly: Antibacterial activity against Bacillus subtilis 168 assessed as growth inhibition after 16 to 20 hrs by resazurin dye-based assay. The data set is classed as functional. The following applies: subsp. subtilis str. 168. Summed up:
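Broth microdilution. Test article from 1 μL DMSO in 50 μL cation-adjusted Mueller Hinton II (bacteria) or RPMI 1640 (fungi), plus ~1×10^3 cfu inoculum in the same medium. Incubated 16–20 h at 30–37 °C (48 h for fungi). MIC scored visually as the first well without growth; resazurin added for imaging.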
For orientation: The colour change of resazurin is a common sign of viable cells or microbes.

Data set [6] relates to Bacillus subtilis. The data set is described as follows: Antibacterial activity against Bacillus subtilis 168 assessed as disruption of cell membrane integrity at 10 times MIC after 15 mins by Syto9/propidium iodide staining-based BacLight LIVE/DEAD microscopic analysis. Type of data set: functional, organism-based. The following applies: subsp. subtilis str. 168.
The test system of another data set is Staphylococcus aureus. The data set is described as follows: Antibacterial activity against Staphylococcus aureus BK2395 in Swiss Webster mouse septicemia model assessed as increase in survival at 50 mg/kg, ip administered 4 to 48 hrs measured 3 times daily for 14 days. The data set is classed as functional, organism-based. Also noted: dose 50 mg/kg.

As to `Cc1ccnc(NC(=S)N2CC3CN(c4cccc(C(F)(F)F)c4)CC3C2)c1` (configuration not stated), the pIC50 in data set [1] is 6.14.
As for `Cc1cc(C)nc(NC(=S)N2CCN(Cc3cccc(C(F)(F)F)c3)CC2)c1`, the negative-log IC50 (pIC50) in [1] is 4.94.
As for `Cc1cc(C)nc(Nc2nnc(N3CCN(c4cccc(C(F)(F)F)c4)CC3)s2)c1`, the pIC50 in [1] is at most 3.94.
On to `Cc1ccnc(NC(=S)N2CCN(C)CC2)c1`, for which the pIC50 in data set [1] was 5.19.
In the case of `Cc1ccnc(NC(=S)N2CCCN(c3cccc(C(F)(F)F)c3)CC2)c1`, in [1], the pIC50 is 5.80.
The compound `Cc1ccnc(N(C)C(=S)N2CCN(c3cccc(C(F)(F)F)c3)CC2)c1` had a pIC50 in data set [1] of at most 3.94.
For `Cc1cc(C)nc(NC(=S)N2CCN(c3ccc(Cl)cc3C(F)(F)F)CC2)c1`, the pIC50 in data set [2] was 4.99; with Bacillus subtilis [3], 4.73; with HepG2, at most 3.94; in data set [1], 6.24. Besides, in the data set with Liver microsome, the Drug metabolism entry is on record as “Not Active”.
`Cc1ccnc(NC(=S)NCCN(C)c2cccc(C(F)(F)F)c2)c1` showed a pIC50 in data set [1] of at most 3.94.
In turn, `Cc1cc(C)nc(NC(=S)N2CCN(S(=O)(=O)c3cccc(C(F)(F)F)c3)CC2)c1` showed a pIC50 in data set [1] of 6.09.
In the case of `Cc1cc(C)nc(NC(=S)N2CCN(c3cccc(C#N)c3)CC2)c1`, the pIC50 in data set [1] is 5.80.
In data set [1], `Cc1ccnc(NC(=S)N2CCN(c3cccc(N(C)C)c3)CC2)c1` had a pIC50 of 5.24.
For `Cc1ccnc(NC(=S)N2CCN(c3cccc(C(F)(F)F)c3)C[C@@H]2C)c1`, the pIC50 in [1] was 4.94.
Take `Cc1cc(C)nc(NC(=S)N2CCN(c3cc(Cl)c(Cl)c(Cl)c3)CC2)c1`: the pIC50 in data set [1] is 6.54.
In [1], `Cc1cccc(NC(=S)N2CCN(c3cccc(C(F)(F)F)c3)CC2)c1` had a pIC50 of at most 3.94.
In data set [1], `COc1cc(OC)cc(N2CCN(C(=S)Nc3cc(C)cc(C)n3)CC2)c1` showed a pIC50 of 5.70.
Same read-out and setting: as for `FC(F)(F)c1cccc(N2CCN(C(=S)Nc3ccc4ccccc4n3)CC2)c1`, the figure is 5.82.
`Cc1cc(C)nc(NC(=S)N2CCN(c3ccc(C(F)(F)F)cn3)CC2)c1`: the pIC50 in data set [2] was 4.79; with Bacillus subtilis [3], 4.88; with HepG2, 4.80.
As to `Cc1ccnc(NC(=S)NCCNc2cccc(C(F)(F)F)c2)c1`, in data set [1], the pIC50 was at most 3.94.
`Cc1ccnc(CC(=S)N2CCN(c3cccc(C(F)(F)F)c3)CC2)c1`: in data set [1], the pIC50 was 5.24.
On to `Nc1ncnc2c1ncn2[C@@H]1O[C@H](COP(=O)(O)O)[C@@H](OP(=O)(O)O)[C@H]1O`, for which the inhibition entry in [4] is “Active”.
Compound `FC(F)(F)c1cccc(N2CCN(C(=S)Nc3ccc4cccnc4n3)CC2)c1` had a pIC50 in data set [1] of 6.00.
In the case of `Cc1ccnc(NC(=O)N2CCN(c3cccc(C(F)(F)F)c3)CC2)c1`, the pIC50 in [2] was at most 3.94; in the data set with Bacillus subtilis [3] it was at most 3.94; in the data set with HepG2 it was 5.15; in data set [1], at most 3.94.
For the compound `Cc1cc(C)nc(NC(=S)N2CCNCC2)c1`, the pIC50 in [1] is 4.84.
For the compound `Cc1ccnc(NC(=N)N2CCN(c3cccc(C(F)(F)F)c3)CC2)c1`, the pIC50 in data set [1] was at most 3.94.
Take `COC(=O)c1ccnc(NC(=S)N2CCN(c3cccc(C(F)(F)F)c3)CC2)c1`: the pIC50 in [1] was 4.94.
`Cc1cc(C)nc(NC(=S)N2CCN(c3cc(C#N)cc(C#N)c3)CC2)c1` had a pIC50 in data set [1] of 6.19.
As for `Cc1cc(C)nc(NC(=S)N2CCN(c3ccc(Cl)c(Cl)c3)CC2)c1`, the pIC50 in data set [1] is 6.04.
In [1], `Cc1cc(C)nc(NC(=S)N2CCN(c3cccc(C(F)(F)F)c3)CC2)c1` gave a pIC50 of 6.29.
The compound `Cc1ccnc(NC(=S)Nc2cccc(C(F)(F)F)c2)c1` showed a pIC50 in data set [1] of 4.64.
The same measure, in the same setting: as for `Cc1ccnc(NC(=S)NC2CN(c3cccc(C(F)(F)F)c3)C2)c1`, the figure is at most 3.94; as for `Cc1ccnc(C(=S)N2CCN(c3cccc(C(F)(F)F)c3)CC2)c1`, at most 3.94.
`Cc1cc(C)nc(N/C(=N/C#N)N2CCN(c3cccc(C(F)(F)F)c3)CC2)c1` gave a pIC50 in data set [1] of at most 3.94.
In turn, `Cc1cc(C)nc(NC(=S)N2CCN(c3ccc(Cl)c(Cl)c3Cl)CC2)c1` showed a pIC50 in [1] of 6.14.
Regarding `Cc1cc(C)nc(NC(=S)N2CCN(c3cc(C(F)(F)F)cc(C(F)(F)F)c3)CC2)c1`, the pIC50 in data set [1] is 6.29.
In data set [1], `COc1cccc(NC(=S)N2CCN(c3cccc(C(F)(F)F)c3)CC2)n1` had a pIC50 of 5.82.
With `Cc1ccnc(NC(=S)N2CCN(c3cccc(C(F)(F)F)c3)C2)c1`, in data set [1], the pIC50 was 6.09.
For the compound `Cc1cc(C)nc(NC(=S)N2CCN(c3cccc(S(C)(=O)=O)c3)CC2)c1`, the pIC50 in data set [1] is 5.54.
As to Cetyltrimethylammonium bromide, the “growth inhibition (GI)” value in the data set with Bacillus subtilis [5] was “Active”. The outcome in the data set on Bacillus subtilis [6] was Active.
`FC(F)(F)c1cccc(N2CCN(C(=S)Nc3ccccn3)CC2)c1`: in data set [1], the pIC50 was 6.04.
In data set [1], `Cc1cc(C)nc(NC(=S)N2CCN(c3cc(Cl)cc(Cl)c3)CC2)c1` gave a pIC50 of 6.07.
The compound `Cc1cc(C)nc(NC(=S)N2CCN(c3cc(F)cc(F)c3)CC2)c1` showed a pIC50 in [1] of 5.89.
Same read-out and setting: as for `Cc1ccnc(NC(=S)NC2CCN(c3cccc(C(F)(F)F)c3)CC2)c1`, the figure is at most 3.94.
In turn, `Cc1cc(C)cc(N2CCN(C(=S)Nc3cc(C)cc(C)n3)CC2)c1` had a pIC50 in [1] of 5.80.
In the case of `CN[C@H](CC(C)C)C(=O)N[C@H]1C(=O)N[C@@H](CC(N)=O)C(=O)N[C@H]2C(=O)N[C@H]3C(=O)N[C@H](C(=O)N[C@H](C(=O)O)c4cc(O)cc(O)c4-c4cc3ccc4O)[C@H](O)c3ccc(c(Cl)c3)Oc3cc2cc(c3O[C@@H]2O[C@H](CO)[C@@H](O)[C@H](O)[C@H]2O[C@H]2C[C@](C)(N)[C@H](O)[C@H](C)O2)Oc2ccc(cc2Cl)[C@H]1O`, in the data set on Staphylococcus aureus, the result was Active.
As to `FC(F)(F)c1cccc(N2CCN(C(=S)Nc3ccncc3)CC2)c1`, in [1], the pIC50 was at most 3.94.
In turn, `FC(F)(F)c1cccc(N2CCN(C(=S)Nc3cc(C(F)(F)F)ccn3)CC2)c1` had a pIC50 in data set [1] of at most 3.94.
Turning to `Cc1ccnc(NC(=S)N2CCC(Nc3cccc(C(F)(F)F)c3)CC2)c1`, the pIC50 in [2] was 4.89; in the data set with Bacillus subtilis [3], 4.88; in the data set on HepG2, at most 3.94; in data set [1] it was 6.09.
As for `O=C(N[C@H](CO)[C@H](O)c1ccc([N+](=O)[O-])cc1)C(Cl)Cl`, in the data set with Bacillus subtilis [5], the “growth inhibition (GI)” value is “Active”. Besides, the outcome in the data set with Bacillus subtilis [6] was inactive.
Regarding `C/N=c1\nc(-c2ccccc2)n(-c2ccccc2)s1`, in data set [4], the inhibition entry was “Active”.
Take `Cc1ccnc(NC(=S)N2CCN(c3ccc(C(F)(F)F)cc3)CC2)c1`: in data set [1], the pIC50 was 6.00.
Turning to `Cc1cc(C)nc(NC(=S)N2CCN(c3nnc(C(F)(F)F)s3)CC2)c1`, the pIC50 in data set [1] is 5.80.
Still for that read-out and setting: as for `Cc1cc(C)nc(NC(=S)N2CCN(c3ccc(Cl)cc3Cl)CC2)c1`, the figure is 6.00; as for `COc1ccnc(NC(=S)N2CCN(c3cccc(C(F)(F)F)c3)CC2)c1`, 5.92.
`Cc1cc(C)nc(NC(=S)N2CCN(c3cccc(Cl)c3Cl)CC2)c1` gave a pIC50 in data set [1] of 5.80.
Consider `Cc1cc(C)nc(NC(=S)N2CCN(c3ncc(C(F)(F)F)cc3Cl)CC2)c1`, for which the pIC50 in data set [2] is 4.73; in the data set with Bacillus subtilis [3], 4.44; in the data set with HepG2, 4.52; in data set [1], 6.07.
As to `Cc1cc(C)nc(NC(=C(C#N)C#N)N2CCN(c3cccc(C(F)(F)F)c3)CC2)c1`, in [1], the pIC50 was at most 3.94.
On to `Cc1ccnc(NC(=S)N2CCN(c3ccccc3C(F)(F)F)CC2)c1`, for which the pIC50 in data set [2] is 4.99; in the data set on Bacillus subtilis [3], 5.03; with HepG2, at most 3.94; in data set [1] it was 6.21.

One may read the pIC50 as the negative decadic logarithm of the IC50, by convention in mol/L.

Source of the values: ChEMBL document CHEMBL3124880, “4-(3-Chloro-5-(trifluoromethyl)pyridin-2-yl)-N-(4-methoxypyridin-2-yl)piperazine-1-carbothioamide (ML267), a potent inhibitor of bacterial phosphopantetheinyl transferase that attenuates secondary metabolism and thwarts bacterial growth” (J Med Chem, 2014).
